Test results published in ChEMBL document CHEMBL1926607 (J Med Chem, 2011).
The source made the active and inactive calls. No cut-off for these calls is given here.

What follows are compounds tested against T1, 5-hydroxytryptamine receptor 1A (Homo sapiens) (UniProt P08908) (assay: Agonist activity at human 5HT1A receptor expressed in human HeLa cells assessed as inhibition of forskolin-stimulated cAMP production pretreated 20 mins before forskolin challenge measured after 2 hrs by RIA relative to control).
T1 sequence (whole entry): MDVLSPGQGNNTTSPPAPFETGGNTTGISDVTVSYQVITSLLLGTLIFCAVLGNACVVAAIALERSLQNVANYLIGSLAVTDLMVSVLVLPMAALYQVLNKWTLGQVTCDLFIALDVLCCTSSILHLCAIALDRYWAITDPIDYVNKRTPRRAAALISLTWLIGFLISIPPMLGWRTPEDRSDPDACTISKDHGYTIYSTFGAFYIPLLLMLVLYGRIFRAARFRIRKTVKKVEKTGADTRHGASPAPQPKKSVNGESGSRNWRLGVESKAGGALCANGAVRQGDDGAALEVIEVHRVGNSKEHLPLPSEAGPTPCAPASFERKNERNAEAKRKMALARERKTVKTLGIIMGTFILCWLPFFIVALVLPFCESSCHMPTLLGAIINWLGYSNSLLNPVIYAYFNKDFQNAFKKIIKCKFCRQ
Assay type: functional, cell-based

Compound | Emax
O=C1C2CCCN2C(=O)N1CCCCCCNCC1CCc2ccccc2O1 (centres undefined) | 91.2%
O=C1C2CCCN2C(=O)N1CCCCCNCC1CCc2ccccc2O1 (centres undefined) | 92.5%
O=C1CSC(=O)N1CCCCCNCC1CCc2ccccc2O1 (centres undefined) | 94.8%
O=C1CSC(=O)N1CCCCCCNCC1CCc2ccccc2O1 (centres undefined) | 87%
O=C1CSC(=O)N1CCCCNCC1CCc2ccccc2O1 (centres undefined) | 89.6%
O=C1C2CSCN2C(=O)N1CCCCNCC1CCc2ccccc2O1 (centres undefined) | 89.3%
O=C1C2CCCN2C(=O)N1CCCCNCc1ccc2ccccc2n1 (centres undefined) | 75.8%

Each compound was assayed against 5-hydroxytryptamine receptor 2A (Rattus norvegicus, UniProt P14842) (assay: Displacement of [3H]ketanserin from 5HT2A receptor in Sprague-Dawley albinus rat frontal cortex membranes after 15 mins).
Assay type: cell membranes, Membrane
Procedure, shortened: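 Rat frontal cortex membranes (male Sprague–Dawley, 180–200 g). Nonspecific binding was set with 1 μM cinanserin.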

Sequence of 5-hydroxytryptamine receptor 2A (P14842 whole entry): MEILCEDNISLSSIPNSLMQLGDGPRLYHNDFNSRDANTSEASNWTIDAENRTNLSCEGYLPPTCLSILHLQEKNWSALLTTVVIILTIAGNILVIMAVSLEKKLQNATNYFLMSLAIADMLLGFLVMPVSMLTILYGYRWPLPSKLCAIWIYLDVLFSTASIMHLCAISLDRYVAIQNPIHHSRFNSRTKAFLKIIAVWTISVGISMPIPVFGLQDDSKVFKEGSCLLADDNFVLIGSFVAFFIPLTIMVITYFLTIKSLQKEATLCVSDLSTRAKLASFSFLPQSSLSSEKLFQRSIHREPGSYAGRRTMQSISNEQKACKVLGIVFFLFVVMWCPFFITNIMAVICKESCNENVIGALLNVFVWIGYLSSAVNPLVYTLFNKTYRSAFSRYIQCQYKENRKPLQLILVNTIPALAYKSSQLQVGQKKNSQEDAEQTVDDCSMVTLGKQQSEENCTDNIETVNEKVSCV

Compound | Ki
O=C1C2CCCN2C(=O)N1CCCCCCNCC1CCc2ccccc2O1 (centres undefined) | > 1 µM
O=C1C2CCCN2C(=O)N1CCCCCNCC1CCc2ccccc2O1 (centres undefined) | > 1 µM
O=C1CSC(=O)N1CCCCCNCC1CCc2ccccc2O1 (centres undefined) | > 1 µM
O=C1CSC(=O)N1CCCCCCNCC1CCc2ccccc2O1 (centres undefined) | > 1 µM
O=C1CSC(=O)N1CCCCNCC1CCc2ccccc2O1 (centres undefined) | > 1 µM
O=C1C2CSCN2C(=O)N1CCCCNCC1CCc2ccccc2O1 (centres undefined) | > 1 µM
O=C1C2CCCN2C(=O)N1CCCCNCc1ccc2ccccc2n1 (centres undefined) | > 1 µM

Each compound was assayed against T1, 5-hydroxytryptamine receptor 1A (Homo sapiens) (assay: Partial agonist activity at human 5HT1A receptor expressed in human HeLa cells assessed as inhibition of forskolin-stimulated cAMP production pretreated 20 mins before forskolin challenge measured after 2 hrs by RIA).
Assay type: functional, cell-based
Procedure, shortened: (§1)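 HeLa cells stably expressing the h5-HT1AR, grown in DMEM with 2 mM glutamine, 1 mM pyruvate and 10% heat-inactivated FCS, and used after 2–3 days at about 7.5 × 10^4 cells/well. After a PBS wash, cells were incubated 10 min in PBS with 0.5 mM isobutylmethylxanthine and 10 μM forskolin, with or without compound. The reaction was stopped with ice-cold ethanol, extracted 2 h and lyophilized; cAMP was measured by RIA.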

Compound | Activity
O=C1C2CCCN2C(=O)N1CCCCNCc1ccc2ccccc2n1 (centres undefined) | Active

The compounds below were run against T2, 5-hydroxytryptamine receptor 1A (Rattus norvegicus, UniProt P19327) (assay: Displacement of [3H]-8-OH-DPAT from 5-HT1A receptor in Sprague-Dawley albinus rat cerebral cortex membranes after 15 mins).
T2 sequence (P19327 whole entry): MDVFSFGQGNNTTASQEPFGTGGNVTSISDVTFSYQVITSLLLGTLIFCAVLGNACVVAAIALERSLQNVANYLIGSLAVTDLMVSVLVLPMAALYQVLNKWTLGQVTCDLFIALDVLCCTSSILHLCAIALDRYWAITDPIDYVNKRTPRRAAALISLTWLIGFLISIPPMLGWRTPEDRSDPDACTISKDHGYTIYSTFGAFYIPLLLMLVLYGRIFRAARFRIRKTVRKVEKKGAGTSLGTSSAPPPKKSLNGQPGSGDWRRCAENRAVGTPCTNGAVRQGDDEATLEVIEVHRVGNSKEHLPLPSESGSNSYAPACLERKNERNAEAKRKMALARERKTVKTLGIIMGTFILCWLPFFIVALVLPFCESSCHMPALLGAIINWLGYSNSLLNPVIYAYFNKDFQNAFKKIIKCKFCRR
Assay type: cell membranes, Membrane

Compound | Ki
O=C1C2CCCN2C(=O)N1CCCCCCNCC1CCc2ccccc2O1 (centres undefined) | 0.0059 µM
O=C1C2CCCN2C(=O)N1CCCCCNCC1CCc2ccccc2O1 (centres undefined) | 0.0129 µM
O=C1CSC(=O)N1CCCCNCC1CCc2ccccc2O1 (centres undefined) | 0.0151 µM
O=C1C2CSCN2C(=O)N1CCCCNCC1CCc2ccccc2O1 (centres undefined) | 0.013 µM
O=C1C2CCCN2C(=O)N1CCCCNCc1ccc2ccccc2n1 (centres undefined) | 0.0083 µM

What follows are compounds tested against T3, 5-hydroxytryptamine receptor 1A (Homo sapiens, UniProt P08908) (assay: Agonist activity at human 5HT1A receptor expressed in human HeLa cells assessed as inhibition of forskolin-stimulated cAMP production […] measured after 2 hrs by RIA).
T3 sequence (P08908 whole entry): T1 sequence (whole entry)
Assay type: functional, cell-based
Procedure, shortened: as §1

Compound | EC50
O=C1C2CCCN2C(=O)N1CCCCCCNCC1CCc2ccccc2O1 (centres undefined) | 0.0218 µM
O=C1C2CCCN2C(=O)N1CCCCCNCC1CCc2ccccc2O1 (centres undefined) | 0.157 µM
O=C1CSC(=O)N1CCCCCNCC1CCc2ccccc2O1 (centres undefined) | 0.0342 µM
O=C1CSC(=O)N1CCCCCCNCC1CCc2ccccc2O1 (centres undefined) | 0.0199 µM
